Here are results for three molecules from BindingDB's records for doi:10.1021/jm200590k (University of Eastern Finland, 2011).

In this assay the target is T1, NAD-dependent protein deacetylase sirtuin-2 (Homo sapiens, UniProt Q8IXJ6).
T1 sequence (Q8IXJ6 whole entry): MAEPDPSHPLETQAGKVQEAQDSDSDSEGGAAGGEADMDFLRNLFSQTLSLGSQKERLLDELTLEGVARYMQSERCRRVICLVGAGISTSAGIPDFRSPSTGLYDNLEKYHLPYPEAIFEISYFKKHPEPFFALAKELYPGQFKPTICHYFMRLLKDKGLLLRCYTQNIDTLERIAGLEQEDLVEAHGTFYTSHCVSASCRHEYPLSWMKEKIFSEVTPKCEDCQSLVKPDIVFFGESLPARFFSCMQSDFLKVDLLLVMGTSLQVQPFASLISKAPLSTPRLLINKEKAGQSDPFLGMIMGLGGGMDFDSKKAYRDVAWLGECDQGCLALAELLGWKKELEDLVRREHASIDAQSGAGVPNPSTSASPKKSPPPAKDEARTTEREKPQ
In words: Inhibition of recombinant GST-tagged SIRT2 at 200 uM after 1 hr by Fluor de Lys-based fluorescence assay. An outline of the steps: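 Single-point Fluor de Lys test at 200 μM: GST-SIRT1 (40 μM KI177 substrate) or GST-SIRT2 (138 μM KI179 substrate), 500 μM NAD+, BSA-supplemented buffer, 5 min rt preincubation, enzyme-started 1 h at 37 °C. Developer with 2 mM nicotinamide 45 min 37 °C; fluorescence ex 355/em 460 nm. Percent inhibition ± standard deviation.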

The structures appear in SMILES notation.

The Inhibition is the share of the control response that was lost under treatment. Regarding `CC(=S)NCCCC[C@H](N)C(=O)N[C@@H](C)C(=O)O`, the Inhibition is 2%.
As for `CC(=S)NCCCC[C@H](NC(=O)OCc1ccccc1)C(=O)NC1CCCCC1`, the Inhibition is 57.2%.
To `CC(=S)NCCCC[C@H](NC(=O)[C@H](N)Cc1ccccc1)C(=O)N[C@@H](C)C(=O)O` belongs 22.4%.
